Test results reported in publication PMC8137654 (Bioconjugate chemistry, 2021).
Entries after “also recorded” stand apart in the source; their conditions may differ. Non-standard residues stand in square brackets, D forms with d. Residues, ends and D or L forms follow the SMILES beside them. ξ: configuration not given here. *: point of attachment. X1 = COc1cc(N=Nc2ccccc2[N+](=O)[O-])c(C)cc1N=Nc1ccc(N(C)CCCC(=O)*)cc1; X2 = O=C(O)c1cc(C(=O)*)ccc1-c1c2ccc(=O)cc-2oc2cc(O)ccc12; X3 = O=P(O)(O)C(O)(CCN*)P(=O)(O)O; ξH = NC(Cc1c[nH]cn1)C(=O)O; ξQ = NC(=O)CCC(N)C(=O)O; ξP = O=C(O)C1CCCN1; βAla = NCCC(=O)O

Assays:
[1] = Adsorption on hydroxyapatite and bone mineral
Ctsk [2] = molecular target: T1, Ctsk (Homo sapiens, UniProt P43235); assay type: biochemical
T1 sequence (P43235 115-329): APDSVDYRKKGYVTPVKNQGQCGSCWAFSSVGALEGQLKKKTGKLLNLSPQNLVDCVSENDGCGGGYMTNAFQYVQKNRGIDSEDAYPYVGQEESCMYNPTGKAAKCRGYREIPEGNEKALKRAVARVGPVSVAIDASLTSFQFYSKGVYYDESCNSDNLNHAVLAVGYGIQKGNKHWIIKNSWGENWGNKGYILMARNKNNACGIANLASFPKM
Outline: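 Probe kept in solution at pH 7 with 20 nM initial human Ctsk. Ctsk inhibitor added to the assay mixture at 0, 1, 5, 10, 30, 50 or 100 nM (n = 3). Fluorescence followed over time through a 2 h incubation, with an enzyme-free control.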

[3] = OFS-1 fluorescence in water without enzyme; assay type: physicochemical; details: 10 μM OFS-1 in water, 48 h, 37 °C
[4] = system: RPMI-8226-Luc human multiple myeloma cells engrafted in NSG/BLT humanized mice; assay: In vivo fluorescence imaging of multiple myeloma-induced osteolysis; set-up: species or system mouse
Outline: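 NSG mice were co-grafted with human CD34+ hematopoietic stem cells, liver and thymus and irradiated (NSG/BLT). RPMI-8226-Luc cells (15×10^6 per mouse, 100 μL) were given by tail vein; controls received vehicle. Seven days later, 100 μL of 50 μM OFS-1 was injected retro-orbitally. In vivo fluorescence and bioluminescence imaging was done 3, 4 and 5 wk after cell injection, plus ex vivo micro-CT. Control n = 1, myeloma mice n = 3.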

Ctsk [5] = molecular target: T1, Ctsk; assay: Kinetics of Ctsk-catalyzed OFS-1 activation in solution; assay type: biochemical
human osteoclasts = assay: Activation of OFS-1 adsorbed on HAp by resorbing human osteoclasts; assay type: cell-based
Outline: (§1)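 HAp […]-coated polystyrene wells were pre-treated with 5.0 μM OFS-1 and washed with PBS. They were then seeded with human osteoclasts, alone or co-cultured with RPMI-8226-Luc myeloma cells, with or without 30 nM odanacatib. Wells were imaged by bright-field and fluorescence microscopy (time-lapse video) for 24 h at 37 °C to record resorption pits and probe fluorescence.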

Ctsk [6] = molecular target: T1, Ctsk; assay: Ctsk-induced fluorogenesis of OFS-1 pre-adsorbed on HAp with/without odanacatib; assay type: biochemical; details: HAp treated overnight with 0.5 μM OFS-1 in 50 mM acetate pH 5.5, washed; 20 nM Ctsk, 37 °C, 2 h
Outline: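 […] (HAp)-coated polystyrene wells soaked overnight in probe in acetate buffer, then washed repeatedly with water to remove unbound probe. Wells covered with human Ctsk, with Ctsk inhibitor at 0, 1, 5, 10, 30, 50 or 100 nM (n = 3). Fluorescence read at 1 min intervals in a plate reader at 37 °C.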

[7] = system: osteoclasts co-cultured with RPMI-8226-Luc human multiple myeloma cells; assay: Activation of OFS-1 on HAp by osteoclasts co-cultured with RPMI-8226-Luc cells; assay type: cell-based
Outline: as §1

[8] = ref [14]; cited from earlier work
Ctsk [9] = molecular target: T1, Ctsk; details: reported value; ref [25]; cited from earlier work
Ctsk [10] = molecular target: T1, Ctsk; details: cited from earlier work

For `COc1cc(N=Nc2ccccc2[N+](=O)[O-])c(C)cc1N=Nc1ccc(N(C)CCCC(=O)NCC(=O)NC(Cc2c[nH]cn2)C(=O)N2CCCC2C(=O)NCC(=O)NCC(=O)N2CCCC2C(=O)NC(CCC(N)=O)C(=O)NCC(=O)NCCC(=O)N[C@@H](CCCCNC(=O)c2ccc(-c3c4ccc(=O)cc-4oc4cc(O)ccc34)c(C(=O)O)c2)C(=O)NCCC(O)(P(=O)(O)O)P(=O)(O)O)cc1` (stereo partly drawn) [OFS-1] (X1-G[ξH][ξP]GG[ξP][ξQ]G[βAla]K(X2)-X3), the “adsorption on HAp and bone mineral” value [1] was “avidly adsorbed by hydroxyapatite (HAp) and bone mineral surfaces; also recorded: strongly and specifically binds to bone surfaces”, the “time-course of OFS-1 fluorescent activity” value (Ctsk [2]; OFS-1 0.5 μM, 20 nM Ctsk, in solution, pH 7) was “fluorescent activity was immediately observed within 10 min and reached a plateau thereafter” and the “OFS-1 fluorescence without enzyme” value (Ctsk [2]; control lacking enzyme, 2 h incubation) was “essentially unchanged”. The “extrinsic fluorescence in water without enzyme” value [3] was “virtually undetectable”, the “time from which distinct in vivo fluorescent signal was detected” value ([4]; 100 μL of 50 μM OFS-1 retro-orbital, weeks after RPMI-8226-Luc cell injection) was 4 wk and the “detection relative to myeloma cell luminescence” value ([4]; NSG/BLT humanized mice injected with RPMI-8226-Luc cells) was “before the co-localized luminescence of the myeloma cells could be detected”. The “in vivo OFS-1 signal relative to tumor site / osteolysis lesions” value ([4]; another mouse, cervical area, post-mortem micro-CT) was “extensive osteolysis lesions (arrows), which corresponded to the sentinel OFS-1 signal; also recorded: a strong fluorescent signal was detected at (and extending beyond) the bioluminescent tumor site”, the “in vivo OFS-1 signal in control animals” value ([4]; physiological level of bone resorption, control n = 1) was “did not show the OFS-1 signal” and the “dependence of fluorescence intensity on OFS-1 concentration” value (Ctsk [5]; 25 nM human Ctsk, 50 mM sodium acetate pH 5.5, 2.5 mM EDTA, 1 mM DTT, 37 °C, Supplementary Figure S3) was “depended linearly on the OFS-1 concentration up to 1 μM”. The “catalytic efficiency (kcat/Km)” value (Ctsk [5]; Ctsk 2.5 nM (Fig. 2), 50 mM NaOAc pH 5.5, 37 °C) was 0.97 × 10^5 M-^1 s-^1, the “fluorescence on exposure to Ctsk” value (Ctsk [5]; Ctsk 2.5–20 nM, in solution or pre-adsorbed on HAp) was “strong fluorescence” and the “cleavage efficiency relative to Abz-HPGGPQ-EDN2Ph (less efficient)” value (Ctsk [5]; OFS-1 vs literature value of Abz-HPGGPQ-EDN2Ph, ref [25] for the comparator) was “only fourfold less efficiently”. For the same molecule, the “OFS-1 fluorescence without osteoclasts” value (human osteoclasts; control wells, 5.0 μM OFS-1, not seeded with osteoclasts) was “not significantly fluorescent”, the “Ctsk-dependent fluorescence of HAp-adsorbed OFS-1” value (Ctsk [6]) was “time-course increase of fluorescent intensity; also recorded: Bright Ctsk-dependent fluorescence was again observed” and the “OFS-1 fluorescent signal in co-culture” value ([7]; OFS-1 5.0 μM pre-treated HAp wells, osteoclasts + RPMI-8226-Luc) was “robust activation of OFS-1 fluorescent signals”. For the same molecule, the “OFS-1 fluorescent signal compared to solitary osteoclasts” value ([7]; osteoclasts + RPMI-8226-Luc vs solitary osteoclasts) was “increased by RPMI-8226-Luc cells”.
In the case of `NCCC(O)(P(=O)(O)O)P(=O)(O)O` [pamidronate], the bone-affinity [8] is given as “high bone-affinity”.
In the case of `CC(C)(F)C[C@H](N[C@@H](c1ccc(-c2ccc(S(C)(=O)=O)cc2)cc1)C(F)(F)F)C(=O)NC1(C#N)CC1` [odanacatib], the “pit formation by osteoclasts with odanacatib” value (human osteoclasts; 30 nM odanacatib) is reported as “pit formation was again observed”, the “osteoclast-induced OFS-1 fluorescence with odanacatib” value (human osteoclasts; 30 nM odanacatib (Figure S9)) is reported as “fluorescence was suppressed” and the “OFS-1 fluorescent signal in co-culture with odanacatib” value ([7]; 30 nM odanacatib) is reported as “effectively inhibited”.
In the case of Abz-HPGGPQ-EDN2Ph, the catalytic efficiency (Ctsk [9]) is given as 426000 M⁻¹ s⁻¹.
In the case of `NCCCC(O)(P(=O)(O)O)P(=O)(O)O` [alendronate], the bone-affinity [8] is listed as “high bone-affinity”.
In the case of HPGGPQ, the “cleavage by Ctsk” value (Ctsk [10]; ref [24]) is given as “selectively cleaved by Ctsk” and the “Ctsk cleavage site (original peptide)” value (Ctsk [10]; well-established cleavage site, no reference at this place) is given as “Gly-Gly bond”.
